Measured values: ChEMBL document CHEMBL3600357 (J Med Chem, 2015)
Values belong to the molecule of their own block, whether it stands above or below them.

What was measured:
SJSA-1 = assay: Inhibition of cell proliferation of human SJSA1 cells
[1] = Clearance in Sprague-Dawley rat at 1 mg/kg, iv; assay type: ADME, organism-based; conditions: in vivo
Summary of the method: (§1)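 Sprague-Dawley rats. IV dose given as a solution in NMP:PEG200 (10:90); 3 mg/kg PO given as a suspension in CMC:water:Tween (0.5:99:0.5). AUC and Cmax dose-normalized to 1 mg/kg. Mean ± SD from four rats.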

Rattus norvegicus [2] = assay: AUC in Sprague-Dawley rat at 1 mg/kg, iv; assay type: ADME, organism-based; conditions: in vivo; summary of the method: as §1
[3] = Volume of distribution at steady state in Sprague-Dawley rat at 1 mg/kg, iv; assay type: ADME, organism-based; conditions: Sprague-Dawley, in vivo, read-out: Vdss
[4] = Permeability from basolateral to apical side in human Caco2 cells; assay type: ADME, cell-based; conditions: Caco-2
[5] = Permeability in human Caco2 cells assessed as drug recovery during apical to basolateral transport; assay type: ADME, cell-based; conditions: Caco-2, read-out: Drug recovery
[6] = Protein binding in Sprague-Dawley rat plasma by equilibrium dialysis method; assay type: ADME, cell-free; conditions: read-out: PPB
Summary of the method: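 Rat plasma protein binding by rapid equilibrium dialysis (RED) in 100% plasma.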

Cytochrome P450 3A4 [7] = target: T1, Cytochrome P450 3A4 (Homo sapiens, UniProt P08684); assay: Time dependent inhibition of CYP3A4 (unknown origin); assay type: ADME
[8] = Permeability from apical to basolateral side in human Caco2 cells; assay type: ADME, cell-based; conditions: Caco-2
[9] = Half life in rat liver microsomes; assay type: ADME
Rattus norvegicus [10] = assay: Oral bioavailability in Sprague-Dawley rat at 3 mg/kg; assay type: ADME, organism-based; conditions: in vivo; summary of the method: as §1
[11] = Intrinsic clearance in rat liver microsomes; assay type: ADME; conditions: read-out: CLH
[12] = Equilibrium solubility in pH 6.8 buffer solution; assay type: physicochemical
Summary of the method: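 High-throughput equilibrium solubility assay at pH 6.8.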

Rattus norvegicus [13] = assay: AUC in Sprague-Dawley rat at 3 mg/kg, po; assay type: ADME, organism-based; conditions: in vivo; summary of the method: as §1
[14] = Terminal half life in Sprague-Dawley rat at 1 mg/kg, iv; assay type: ADME, organism-based; conditions: Sprague-Dawley, in vivo, read-out: beta t1/2 (converted); summary of the method: as §1
[15] = Tmax in Sprague-Dawley rat at 3 mg/kg, po; assay type: ADME, organism-based; conditions: in vivo
[16] = Cmax in Sprague-Dawley rat at 3 mg/kg, po; assay type: ADME, organism-based; set-up: dose 3 mg/kg, route oral; conditions: in vivo; summary of the method: as §1
[17] = target: Voltage-gated inwardly rectifying potassium channel KCNH2 (Homo sapiens, UniProt Q12809); assay: Inhibition of human ERG by radioligand binding assay
Cytochrome P450 3A4 [18] = target: T1, Cytochrome P450 3A4; assay: Time dependent inhibition of CYP3A4 in human liver microsomes; assay type: ADME
[19] = Intrinsic clearance in human liver microsomes; assay type: ADME; conditions: read-out: CLH
[20] = Octanol water partition coefficient, logP of the compound; assay type: physicochemical
[21] = target: Tumour suppressor p53/oncoprotein Mdm2 (Homo sapiens, UniProt Q00987); assay: Inhibition of MDM2/p53 interaction (unknown origin) using biotinylated MDM2 and Cy5-p53 (18 to 26 amino acids) by TR-FRET assay; assay type: protein assay
[22] = Intrinsic clearance in monkey liver microsomes; assay type: ADME, Macaca mulatta; conditions: rhesus monkey, read-out: CLH
[23] = target: E3 ubiquitin-protein ligase Mdm2 (Canis lupus familiaris, UniProt P56950); assay: Inhibition of dog MDM2 by TR-FRET assay
[24] = Inhibition of rat MDM2 by TR-FRET assay
[25] = target: E3 ubiquitin-protein ligase Mdm2 (Mus musculus, UniProt P23804); assay: Inhibition of mouse MDM2 by TR-FRET assay
E3 ubiquitin-protein ligase Mdm2 (Mus musculus, UniProt P23804), sequence (P23804 whole entry): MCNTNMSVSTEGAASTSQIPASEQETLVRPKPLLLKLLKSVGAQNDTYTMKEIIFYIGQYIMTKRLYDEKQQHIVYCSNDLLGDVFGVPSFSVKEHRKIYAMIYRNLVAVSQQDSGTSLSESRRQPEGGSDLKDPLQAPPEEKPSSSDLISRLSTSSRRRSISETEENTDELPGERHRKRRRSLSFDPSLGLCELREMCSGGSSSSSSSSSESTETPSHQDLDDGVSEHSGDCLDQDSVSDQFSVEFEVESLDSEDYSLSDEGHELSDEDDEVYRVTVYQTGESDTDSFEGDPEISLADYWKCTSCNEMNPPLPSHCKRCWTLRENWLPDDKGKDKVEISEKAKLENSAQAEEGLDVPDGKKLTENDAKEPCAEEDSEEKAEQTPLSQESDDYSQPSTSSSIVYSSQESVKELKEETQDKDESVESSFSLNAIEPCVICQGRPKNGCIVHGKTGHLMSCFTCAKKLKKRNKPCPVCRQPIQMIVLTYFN

Tumour suppressor p53/oncoprotein Mdm2, sequence (P04637 whole entry, the tested form may be a part): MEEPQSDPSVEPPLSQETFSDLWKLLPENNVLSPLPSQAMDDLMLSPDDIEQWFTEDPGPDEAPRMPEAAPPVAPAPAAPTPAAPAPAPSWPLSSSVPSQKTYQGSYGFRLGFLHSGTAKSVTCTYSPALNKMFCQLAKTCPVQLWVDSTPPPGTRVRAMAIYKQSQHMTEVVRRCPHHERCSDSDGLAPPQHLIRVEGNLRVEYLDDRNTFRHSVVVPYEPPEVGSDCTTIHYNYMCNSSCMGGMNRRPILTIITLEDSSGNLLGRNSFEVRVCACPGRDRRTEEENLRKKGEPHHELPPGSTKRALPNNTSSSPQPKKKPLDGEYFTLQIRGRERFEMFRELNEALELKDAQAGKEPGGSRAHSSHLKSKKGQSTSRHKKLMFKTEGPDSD
Tumour suppressor p53/oncoprotein Mdm2, sequence (Q00987 whole entry, the tested form may be a part): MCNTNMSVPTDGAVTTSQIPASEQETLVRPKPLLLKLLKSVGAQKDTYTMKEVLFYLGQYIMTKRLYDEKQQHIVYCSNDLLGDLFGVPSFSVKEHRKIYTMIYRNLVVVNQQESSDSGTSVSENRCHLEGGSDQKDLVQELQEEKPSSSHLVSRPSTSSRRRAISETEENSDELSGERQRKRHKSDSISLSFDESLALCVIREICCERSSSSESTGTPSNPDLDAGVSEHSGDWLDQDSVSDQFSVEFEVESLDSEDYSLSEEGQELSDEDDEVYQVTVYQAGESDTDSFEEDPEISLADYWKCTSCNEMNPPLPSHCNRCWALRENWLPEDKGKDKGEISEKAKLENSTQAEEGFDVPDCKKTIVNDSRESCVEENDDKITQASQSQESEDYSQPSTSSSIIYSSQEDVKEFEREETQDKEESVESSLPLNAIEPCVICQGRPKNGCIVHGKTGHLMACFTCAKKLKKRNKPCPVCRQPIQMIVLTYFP
Voltage-gated inwardly rectifying potassium channel KCNH2, sequence (Q12809 whole entry): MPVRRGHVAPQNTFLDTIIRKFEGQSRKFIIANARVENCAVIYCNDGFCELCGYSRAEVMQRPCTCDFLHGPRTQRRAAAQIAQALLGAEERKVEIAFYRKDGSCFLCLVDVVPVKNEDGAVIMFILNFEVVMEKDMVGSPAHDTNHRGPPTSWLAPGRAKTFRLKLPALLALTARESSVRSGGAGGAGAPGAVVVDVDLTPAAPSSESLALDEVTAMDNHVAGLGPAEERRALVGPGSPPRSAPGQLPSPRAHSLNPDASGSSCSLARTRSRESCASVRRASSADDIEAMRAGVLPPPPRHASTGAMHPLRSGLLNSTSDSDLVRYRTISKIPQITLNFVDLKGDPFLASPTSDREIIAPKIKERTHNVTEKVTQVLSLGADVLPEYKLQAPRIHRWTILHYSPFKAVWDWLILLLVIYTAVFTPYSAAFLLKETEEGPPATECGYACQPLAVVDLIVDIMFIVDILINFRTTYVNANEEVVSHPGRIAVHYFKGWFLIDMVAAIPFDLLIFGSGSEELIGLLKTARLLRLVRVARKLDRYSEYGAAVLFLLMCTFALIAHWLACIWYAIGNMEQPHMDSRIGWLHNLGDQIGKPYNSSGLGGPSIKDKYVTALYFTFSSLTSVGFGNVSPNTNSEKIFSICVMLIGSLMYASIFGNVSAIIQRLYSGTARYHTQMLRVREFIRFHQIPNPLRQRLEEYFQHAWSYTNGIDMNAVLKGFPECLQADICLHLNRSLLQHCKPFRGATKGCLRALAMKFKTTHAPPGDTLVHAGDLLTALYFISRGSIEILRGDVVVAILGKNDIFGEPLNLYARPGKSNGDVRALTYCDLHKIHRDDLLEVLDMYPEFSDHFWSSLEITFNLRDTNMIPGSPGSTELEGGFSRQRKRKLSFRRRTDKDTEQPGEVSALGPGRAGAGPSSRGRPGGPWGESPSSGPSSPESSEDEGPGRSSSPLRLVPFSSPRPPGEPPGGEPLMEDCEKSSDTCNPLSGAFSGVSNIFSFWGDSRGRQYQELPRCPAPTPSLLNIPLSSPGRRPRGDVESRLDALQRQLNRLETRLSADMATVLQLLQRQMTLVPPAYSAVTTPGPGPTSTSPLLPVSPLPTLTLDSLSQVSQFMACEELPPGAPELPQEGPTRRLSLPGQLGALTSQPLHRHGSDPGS
T1 sequence (P08684 whole entry): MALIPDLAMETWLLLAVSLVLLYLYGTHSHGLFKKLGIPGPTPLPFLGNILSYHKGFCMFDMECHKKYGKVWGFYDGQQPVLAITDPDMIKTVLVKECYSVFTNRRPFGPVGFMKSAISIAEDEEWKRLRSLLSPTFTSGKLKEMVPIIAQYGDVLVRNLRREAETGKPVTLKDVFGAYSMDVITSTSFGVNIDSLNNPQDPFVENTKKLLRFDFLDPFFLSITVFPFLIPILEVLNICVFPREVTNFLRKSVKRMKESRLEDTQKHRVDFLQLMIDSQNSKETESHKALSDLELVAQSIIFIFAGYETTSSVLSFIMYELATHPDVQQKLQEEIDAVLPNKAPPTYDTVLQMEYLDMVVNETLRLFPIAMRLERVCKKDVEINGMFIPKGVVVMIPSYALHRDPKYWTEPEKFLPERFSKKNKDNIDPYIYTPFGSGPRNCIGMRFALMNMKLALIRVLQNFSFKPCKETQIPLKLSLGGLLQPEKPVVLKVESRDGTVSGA
E3 ubiquitin-protein ligase Mdm2 (Canis lupus familiaris, UniProt P56950), sequence (P56950 whole entry): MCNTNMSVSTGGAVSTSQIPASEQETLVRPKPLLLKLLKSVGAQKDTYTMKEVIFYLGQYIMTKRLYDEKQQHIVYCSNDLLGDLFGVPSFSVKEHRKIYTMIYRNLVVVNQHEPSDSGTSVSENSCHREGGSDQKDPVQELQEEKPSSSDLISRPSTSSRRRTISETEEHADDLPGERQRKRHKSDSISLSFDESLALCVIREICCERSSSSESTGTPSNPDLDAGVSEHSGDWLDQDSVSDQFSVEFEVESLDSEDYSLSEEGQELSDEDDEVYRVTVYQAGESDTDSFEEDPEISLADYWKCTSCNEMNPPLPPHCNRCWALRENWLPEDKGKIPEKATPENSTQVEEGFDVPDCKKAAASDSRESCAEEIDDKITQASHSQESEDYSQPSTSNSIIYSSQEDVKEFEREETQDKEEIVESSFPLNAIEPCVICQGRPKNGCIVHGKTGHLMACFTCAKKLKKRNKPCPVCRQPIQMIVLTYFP

Compound: CC[C@@H](C)Oc1cc2c(cc1OC)CC(=O)N(c1ccc(N(C)Cc3ccncc3)cc1)C2c1ccc(Cl)cc1 (stereo not given in full)
GI50 (SJSA-1): 3860 nM

Compound: CC[C@@H](C)Oc1cc2c(cc1OC)CC(=O)N(c1ccc(N(C)Cc3ccncc3)cc1)[C@H]2c1ccc(Cl)cc1
GI50 (SJSA-1): 1210 nM

Compound: CC[C@@H](C)Oc1cc2c(cc1OC)CC(=O)N(c1ccc(N(C)Cc3ccncc3)cc1)[C@@H]2c1ccc(Cl)cc1
GI50 (SJSA-1): 29600 nM

Compound: CC[C@@H](C)Oc1cc2c(cc1OC)CC(=O)N(c1ccc(N(C)CC3CCNCC3)cc1)C2c1ccc(Cl)cc1 (stereo not given in full)
GI50 (SJSA-1): 1090 nM

Compound: CC[C@@H](C)Oc1cc2c(cc1OC)CC(=O)N(c1ccc(N(C)C[C@H]3CC[C@H](N)CC3)cc1)C2c1ccc(Cl)cc1 (stereo not given in full)
GI50 (SJSA-1): 2850 nM

Compound: CC[C@@H](C)Oc1cc2c(cc1OC)CC(=O)N(c1ccc(N(C)C[C@H]3CC[C@H](N(C)C)CC3)cc1)C2c1ccc(Cl)cc1 (stereo not given in full)
GI50 (SJSA-1): 1130 nM

Compound: CC[C@@H](C)Oc1cc2c(cc1OC)CC(=O)N(c1ccc(N(C)C[C@H]3CC[C@H](N(C)C)CC3)cc1)[C@H]2c1ccc(Cl)cc1
clearance [1]: 15 mL/min/kg | AUC (Rattus norvegicus [2]): 1574 nmol·h/L | Vd [3]: 23.9 L/kg | Papp B→A [4]: 0.12 ×10⁻⁶ cm/s | recovery [5]: < 30% | GI50 (SJSA-1): 940 nM | fraction unbound [6]: < 0.01 | K (Cytochrome P450 3A4 [7]): 0.042 min⁻¹ | Papp A→B [8]: 0.08 ×10⁻⁶ cm/s | half-life [9]: 246 min | F (Rattus norvegicus [10]): 18% | microsomal CLint [11]: 5.6 µL/min/mg | solubility thermodynamic [12]: > 1000 µM | AUC (Rattus norvegicus [13]): 297 nmol·h/L | half-life [14]: 1150 min | Tmax [15]: 7 h | Cmax [16]: 17.6 nM | IC50 [17]: 1.3 µM

Compound: COc1cc2c(cc1OC(C)C)[C@H](c1ccc(Cl)cc1)N(c1ccc(N(C)C[C@H]3CC[C@H](N(C)C)CC3)cc1)C(=O)C2
IC50 (Cytochrome P450 3A4 [18]): 9.4 µM | GI50 (SJSA-1): 710 nM | microsomal CLint [19]: 4.6 µL/min/mg | logP [20]: > 4.2

Compound: CCC(=O)N[C@H]1CC[C@H](CN(C)c2ccc(N3C(=O)Cc4cc(OC)c(O[C@H](C)CC)cc4[C@@H]3c3ccc(Cl)cc3)cc2)CC1
GI50 (SJSA-1): 4960 nM | IC50 [21]: 20 nM | IC50 [17]: > 30 µM

Compound: COc1cc2c(cc1OC(C)C)[C@H](c1ccc(Cl)cc1)N(c1ccc(N(C)C[C@H]3CC[C@H](N4CNC(=O)C4)CC3)cc1)C(=O)C2
GI50 (SJSA-1): 600 nM | IC50 [21]: 1.7 nM

Compound: COc1cc2c(cc1OC(C)C)[C@H](c1ccc(Cl)cc1)N(c1ccc(N(C)C[C@H]3CC[C@H](N4CCNC(=O)C4)CC3)cc1)C(=O)C2
AUC (Rattus norvegicus [2]): 2154 nmol·h/L | Vd [3]: 8 L/kg | IC50 (Cytochrome P450 3A4 [18]): 11.3 µM | microsomal CLint [22]: 79.7 µL/min/mg | GI50 (SJSA-1): 350 nM | microsomal CLint [19]: 3.4 µL/min/mg | fraction unbound [6]: < 0.01 | logP [20]: 5.3 | F (Rattus norvegicus [10]): 49% | AUC (Rattus norvegicus [13]): 1018 nmol·h/L | half-life [14]: 558 min | Cmax [16]: 74.6 nM | IC50 [17]: 16 µM

IC50 (Cytochrome P450 3A4 [18]): 5 µM | microsomal CLint [19]: 78.3 µL/min/mg | logP [20]: > 6.3 | IC50 [21]: 1.6 nM
Compound: COc1cc2c(cc1OC(C)C)[C@H](c1ccc(Cl)cc1)N(c1ccc(N(C)C[C@H]3CC[C@H](N(C)C)CC3)nc1)C(=O)C2

IC50 (Cytochrome P450 3A4 [18]): 13.2 µM | microsomal CLint [22]: 224 µL/min/mg | microsomal CLint [19]: 157 µL/min/mg | logP [20]: 4.4 | IC50 [21]: 11.4 nM
Compound: COc1cc2c(cc1OC(C)C)[C@H](c1ccc(Cl)cc1)N(c1ccc(N(C)C[C@H]3CC[C@H](N4CC(=O)N(C)C4)CC3)nc1)C(=O)C2

IC50 (Cytochrome P450 3A4 [18]): > 20 µM | microsomal CLint [22]: 279 µL/min/mg | microsomal CLint [19]: 151 µL/min/mg | logP [20]: 4.8
Compound: COc1cc2c(cc1OC(C)C)[C@H](c1ccc(Cl)cc1)N(c1ccc(N(C)C[C@H]3CC[C@H](N4CCN(C)C(=O)C4)CC3)nc1)C(=O)C2

IC50 (Cytochrome P450 3A4 [18]): > 20 µM | microsomal CLint [22]: 355 µL/min/mg | microsomal CLint [19]: 156 µL/min/mg | logP [20]: 4.6
Compound: COc1cc2c(cc1OC(C)C)[C@H](c1ccc(Cl)cc1)N(c1ccc(N(C)C[C@H]3CC[C@H](N4CCN(C)C(=O)C4)CC3)cn1)C(=O)C2

IC50 (Cytochrome P450 3A4 [18]): > 20 µM | microsomal CLint [22]: 420 µL/min/mg | microsomal CLint [19]: 220 µL/min/mg | logP [20]: 4.6
Compound: COc1cc2c(cc1OC(C)C)[C@H](c1ccc(Cl)cc1)N(c1cnc(N(C)C[C@H]3CC[C@H](N4CCN(C)C(=O)C4)CC3)cn1)C(=O)C2

Ki [23]: 10.5 nM | Ki [24]: 12.6 nM | Ki [25]: 19.9 nM
Compound: COc1ccc(C2=N[C@@H](c3ccc(Cl)cc3)[C@@H](c3ccc(Cl)cc3)N2C(=O)N2CCNC(=O)C2)c(OC(C)C)c1 [NUTLIN-3]
